Laboratory results taken from publication PMC3018560 (Antiviral research, 2010).

Key:
HIV = conditions: anti-HIV agent, patients; ref Fischl et al., 1994; cited from earlier work
[1] = mouse; ref Alonzi et al., 2008; cited from earlier work
[2] = human; ref Lindahl et al., 2005; cited from earlier work
[3] = tested on: DENV (serotype 2, TSV01 strain); test: Dengue viremia model in AG129 mouse, plasma virus titer by plaque assay; assay type: in vivo; conditions: AG129 mice
Method in brief: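 AG129 mice (lacking type I and type II interferon receptors), 7 to 8 weeks old, 6 per dosing group, challenged i.p. with 5×10^6 pfu/mouse. Ribavirin dosed once daily and imino sugars twice daily at 12 hr intervals for 3 consecutive days post-infection; PBS to controls. Plasma virus titer by plaque assay on blood drawn day 3. Reported as average and standard deviation; student t test versus PBS control.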

Structure (SMILES) | Antiviral efficacy in phase II clinical trial (HIV) | T1/2 [1] | Systematic concentration [2] | Effect on viremia of dose increase ([3]; ribavirin dose raised from 40mg/kg to 80mg/kg) | Effect on viremia ([3]; ribavirin oral 40mg/kg once daily alone, 3 days (Fig. 5A))
CCCCN1C[C@H](O)[C@@H](O)[C@H](O)[C@H]1CO [NBDNJ] | did not demonstrate any antiviral efficacy | 1.34 h | – | – | –
NC(=O)c1ncn([C@@H]2O[C@H](CO)[C@@H](O)[C@H]2O)n1 [ribavirin] | – | – | ~ 15 μM | did not improve its antiviral effect | did not reduce viremia
